Data set [1] has as its target integrin αvβ3 (Homo sapiens, UniProt P05106+P06756). Briefly: Bio-layer interferometry. Type of data set: binding. A digest of the protocol: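 Biotinylated test peptide, 25 μM stock in 5% DMSO/95% water, diluted 100-fold in 0.05% Tween 20 in 1X PBS. The peptide was loaded onto streptavidin biosensors for 300 s, with 60 s buffer-only steps on either side. Association ran 600 s against human recombinant integrin αvβ3 at 10–300 nM in the same buffer. kon and koff were fitted to a single-binding-site association model.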
(In general: In BLI a coated tip is dipped into the sample, and binding shifts an interference pattern.)

For data set [2], the system named is MDA-MB-231 tumors. Briefly: Biodistribution in orthotopic MDA-MB-231 xenograft mouse model. To be noted: AXT050-IRD800 intravenous, organs harvested 24 h post injection. It counts as in vivo.

Ends that are not written are not given here.

integrin αvβ3, sequence (P06756 31-992 limits assumed): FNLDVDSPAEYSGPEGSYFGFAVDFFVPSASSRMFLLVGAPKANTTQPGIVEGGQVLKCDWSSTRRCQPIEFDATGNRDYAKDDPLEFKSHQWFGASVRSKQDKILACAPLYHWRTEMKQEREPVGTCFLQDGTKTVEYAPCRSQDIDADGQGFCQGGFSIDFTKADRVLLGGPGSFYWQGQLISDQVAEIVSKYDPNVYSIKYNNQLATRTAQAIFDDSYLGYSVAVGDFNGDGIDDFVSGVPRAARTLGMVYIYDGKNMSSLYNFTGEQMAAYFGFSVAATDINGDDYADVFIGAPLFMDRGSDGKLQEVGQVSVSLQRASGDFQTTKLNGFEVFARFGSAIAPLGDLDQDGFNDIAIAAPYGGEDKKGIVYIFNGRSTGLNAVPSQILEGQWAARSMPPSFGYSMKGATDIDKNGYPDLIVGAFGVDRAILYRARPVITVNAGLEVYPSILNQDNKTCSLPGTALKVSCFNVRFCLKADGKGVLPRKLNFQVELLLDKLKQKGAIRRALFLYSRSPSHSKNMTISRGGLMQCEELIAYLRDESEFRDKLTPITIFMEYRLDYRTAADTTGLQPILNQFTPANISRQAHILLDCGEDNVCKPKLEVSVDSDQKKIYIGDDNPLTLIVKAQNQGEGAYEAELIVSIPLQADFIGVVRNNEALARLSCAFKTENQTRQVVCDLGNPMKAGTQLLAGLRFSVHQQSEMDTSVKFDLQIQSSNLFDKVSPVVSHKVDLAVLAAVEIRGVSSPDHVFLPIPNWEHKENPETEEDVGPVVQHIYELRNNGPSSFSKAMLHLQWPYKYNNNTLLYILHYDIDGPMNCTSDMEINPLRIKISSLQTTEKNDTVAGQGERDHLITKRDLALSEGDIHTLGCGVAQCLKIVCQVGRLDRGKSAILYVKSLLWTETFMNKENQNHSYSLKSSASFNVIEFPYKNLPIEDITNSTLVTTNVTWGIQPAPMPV
integrin αvβ3, sequence (P05106 27-718 limits assumed): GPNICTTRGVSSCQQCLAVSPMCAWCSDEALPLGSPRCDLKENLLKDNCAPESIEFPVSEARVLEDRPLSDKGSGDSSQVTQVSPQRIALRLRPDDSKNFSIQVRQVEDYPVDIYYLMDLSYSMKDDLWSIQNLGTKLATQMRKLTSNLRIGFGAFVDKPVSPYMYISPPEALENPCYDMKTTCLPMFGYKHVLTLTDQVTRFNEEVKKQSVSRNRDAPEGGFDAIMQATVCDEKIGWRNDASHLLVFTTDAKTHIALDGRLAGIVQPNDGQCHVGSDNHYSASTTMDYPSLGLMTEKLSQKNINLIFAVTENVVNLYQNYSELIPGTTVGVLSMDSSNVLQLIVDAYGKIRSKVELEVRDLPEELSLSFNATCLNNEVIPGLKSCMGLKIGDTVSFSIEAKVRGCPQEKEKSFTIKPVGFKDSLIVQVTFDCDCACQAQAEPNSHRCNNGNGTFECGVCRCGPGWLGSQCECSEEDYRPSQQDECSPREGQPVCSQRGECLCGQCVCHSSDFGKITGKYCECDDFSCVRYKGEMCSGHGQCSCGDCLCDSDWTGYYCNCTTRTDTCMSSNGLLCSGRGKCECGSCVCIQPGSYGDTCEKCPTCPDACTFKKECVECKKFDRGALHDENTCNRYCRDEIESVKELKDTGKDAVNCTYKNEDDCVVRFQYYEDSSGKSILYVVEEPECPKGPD

By koff is commonly meant a measure of how fast the partners let go of each other. Low values mean slow dissociation, high ones fast dissociation. LRRFSTAPFAFIDINDVINF [AXT050] displayed a koff in data set [1] of 0.0032 s⁻¹. The “organ with highest detection / main route of clearance” value in data set [2] is reported as “highest level of its detection in the kidneys”.
